# Activity calls are given as the source filed them. No cut-off for these calls is given here.
# What was measured:
# [1] = target: Delta-aminolevulinic acid dehydratase (Pseudomonas aeruginosa (strain ATCC 15692 / PAO1 / 1C / PRS 101 / LMG12228)) (UniProt Q59643); experiment: Inhibition of Pseudomonas aeruginosa PAO1 recombinant PBGS using 0.2 mM 5-ALA as substrate at 50 to 200 uM at pH 7.5 in presence of KCl by buffer scan assay
# [2] = target: T1, Delta-aminolevulinic acid dehydratase (Escherichia coli (strain K12)) (UniProt P0ACB2); experiment: Inhibition of Escherichia coli recombinant PBGS using 5-ALA as substrate at 50 to 200 uM at pH 7 to 8.5 by buffer scan assay
# T1 sequence (whole entry): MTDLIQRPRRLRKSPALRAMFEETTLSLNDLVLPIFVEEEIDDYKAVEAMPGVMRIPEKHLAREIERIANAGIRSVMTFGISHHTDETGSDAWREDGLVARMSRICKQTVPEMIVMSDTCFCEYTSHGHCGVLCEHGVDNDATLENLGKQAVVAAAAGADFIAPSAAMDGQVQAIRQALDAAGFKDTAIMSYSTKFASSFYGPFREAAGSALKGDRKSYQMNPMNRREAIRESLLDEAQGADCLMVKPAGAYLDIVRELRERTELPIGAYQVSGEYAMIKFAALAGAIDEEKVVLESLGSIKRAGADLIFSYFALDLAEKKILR
# [3] = target: Delta-aminolevulinic acid dehydratase (Yersinia enterocolitica W22703) (UniProt F4MUJ9); experiment: Inhibition of Yersinia enterocolitica recombinant PBGS expressed in Escherichia coli using 5-ALA as substrate at 50 to 200 uM at pH 7 to 8.5 by buffer scan assay
# Chain of Delta-aminolevulinic acid dehydratase (Yersinia enterocolitica W22703) (F4MUJ9 as listed by the source): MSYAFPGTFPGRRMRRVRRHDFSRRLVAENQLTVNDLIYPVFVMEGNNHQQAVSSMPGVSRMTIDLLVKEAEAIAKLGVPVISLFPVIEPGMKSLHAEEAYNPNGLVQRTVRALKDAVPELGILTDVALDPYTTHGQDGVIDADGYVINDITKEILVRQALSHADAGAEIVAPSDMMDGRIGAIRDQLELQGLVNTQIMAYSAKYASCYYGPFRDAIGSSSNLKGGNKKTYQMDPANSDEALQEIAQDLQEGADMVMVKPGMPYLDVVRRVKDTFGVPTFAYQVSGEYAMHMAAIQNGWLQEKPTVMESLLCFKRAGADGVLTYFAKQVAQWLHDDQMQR
# [4] = target: Delta-aminolevulinic acid dehydratase (Pseudomonas aeruginosa (strain ATCC 15692 / PAO1 / 1C / PRS 101 / LMG12228)) (UniProt Q59643); experiment: Activation of Pseudomonas aeruginosa PAO1 recombinant PBGS using 0.2 mM 5-ALA as substrate at 10 to 10000 uM at pH 7.5 by buffer scan assay in presence of 10 mM MgCl2
# [5] = target: Delta-aminolevulinic acid dehydratase (Pseudomonas aeruginosa (strain ATCC 15692 / PAO1 / 1C / PRS 101 / LMG12228)) (UniProt Q59643); experiment: Inhibition of Pseudomonas aeruginosa PAO1 recombinant PBGS using 0.2 mM 5-ALA as substrate assessed as reduction in Vmax at 50 to 200 uM at pH 7.5 by Michaelis-Menten plot analysis in presence of MgCl2
# Outline: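 PaPBGS under "standard inhibitory" conditions (100 mM Tris-HCl pH 7.5, 1 mM MgCl2, no KCl). 5-ALA varied for substrate-response curves at several wALADin1 levels; KM and VMAX derived from the fits. Incubation at 36 °C.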
# [6] = target: Delta-aminolevulinic acid dehydratase (Pseudomonas aeruginosa (strain ATCC 15692 / PAO1 / 1C / PRS 101 / LMG12228)) (UniProt Q59643); experiment: Stimulation of Pseudomonas aeruginosa PAO1 recombinant PBGS assessed as stabilization of dimeric form at 8 to 2000 uM by nondenaturing PAGE analysis in presence of Mg2+ and K+
# Outline: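 PaPBGS (3 μg) preincubated 20 min at 37 °C in assay buffer with 1 mM Mg2+, 100 mM K+ and wALADin1, no 5-ALA. Run on 7.5% nondenaturing PAGE at 4 °C for 15–20 h. Coomassie for oligomer state; in-gel activity with 500 μM 5-ALA stained with Ehrlich's reagent.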
# [7] = target: Delta-aminolevulinic acid dehydratase (Pseudomonas aeruginosa (strain ATCC 15692 / PAO1 / 1C / PRS 101 / LMG12228)) (UniProt Q59643); experiment: Stimulation of Pseudomonas aeruginosa PAO1 recombinant PBGS using 5-ALA as substrate at 10 to 1000 uM at pH 8 in presence of 0.1 to 10000 uM MgCl2
# [8] = target: Delta-aminolevulinic acid dehydratase (Yersinia enterocolitica W22703) (UniProt F4MUJ9); experiment: Stimulation of Yersinia enterocolitica recombinant PBGS expressed in Escherichia coli using 5-ALA as substrate at 10 to 1000 uM at pH 8 in presence of MgCl2 and KCl
# [9] = target: Delta-aminolevulinic acid dehydratase (Yersinia enterocolitica W22703) (UniProt F4MUJ9); experiment: Stimulation of Yersinia enterocolitica recombinant PBGS expressed in Escherichia coli using 5-ALA as substrate at 10 to 1000 uM at pH 8 in presence of 0.1 to 10000 uM MgCl2
# [10] = target: T2, Delta-aminolevulinic acid dehydratase, chloroplastic (Pisum sativum, UniProt P30124); experiment: Inhibition of Pisum sativum PBGS using 5-ALA as substrate; design: species or system Lathyrus oleraceus
# T2 sequence (P30124 whole entry): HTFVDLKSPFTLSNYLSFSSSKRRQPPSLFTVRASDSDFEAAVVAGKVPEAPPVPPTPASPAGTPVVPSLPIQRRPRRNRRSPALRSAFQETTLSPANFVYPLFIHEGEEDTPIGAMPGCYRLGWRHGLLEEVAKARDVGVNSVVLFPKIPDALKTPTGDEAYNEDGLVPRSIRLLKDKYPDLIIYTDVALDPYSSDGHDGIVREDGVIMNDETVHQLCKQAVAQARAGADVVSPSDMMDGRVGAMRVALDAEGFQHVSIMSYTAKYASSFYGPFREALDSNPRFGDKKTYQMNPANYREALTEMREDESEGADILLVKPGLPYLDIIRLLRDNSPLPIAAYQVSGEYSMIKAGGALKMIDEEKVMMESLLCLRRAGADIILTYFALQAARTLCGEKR
# Outline: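 Pea (P. sativum) PBGS at 300 nM subunit in 100 mM BTP-HCl pH 8.5 with 1 mM MgCl2, 5 mM DTT and 0.2 mM 5-ALA, 15 min at 36 °C. Porphobilinogen detected with Ehrlich's reagent. Activity normalized to 6.7% DMSO control as 100%. IC50 from variable-slope normalized-response fit.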
# [11] = target: Delta-aminolevulinic acid dehydratase (Yersinia enterocolitica W22703, UniProt F4MUJ9); experiment: Stimulation of Yersinia enterocolitica recombinant PBGS expressed in Escherichia coli using 5-ALA as substrate
# Chain of Delta-aminolevulinic acid dehydratase (Yersinia enterocolitica W22703, UniProt F4MUJ9) (F4MUJ9 whole entry, one chain of several): as the sequence (F4MUJ9 as listed by the source) above
# [12] = target: Delta-aminolevulinic acid dehydratase (Yersinia enterocolitica W22703) (UniProt F4MUJ9); experiment: Stimulation of Yersinia enterocolitica recombinant PBGS expressed in Escherichia coli using 5-ALA as substrate relative to control
# Outline: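 Y. enterocolitica PBGS, expressed in E. coli from pET3, at 150 nM subunit in 100 mM BTP-HCl pH 8.0 with 1 mM MgCl2, 5 mM DTT, 100 mM KCl and 0.2 mM 5-ALA, 10 min at 36 °C. Porphobilinogen read with Ehrlich's reagent. Activity normalized to 6.7% DMSO control as 100%. EC50 from variable-slope agonist fit.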
# [13] = target: Delta-aminolevulinic acid dehydratase (Pseudomonas aeruginosa (strain ATCC 15692 / PAO1 / 1C / PRS 101 / LMG12228), UniProt Q59643); experiment: Stimulation of Pseudomonas aeruginosa PAO1 recombinant PBGS using 5-ALA as substrate
# Chain of Delta-aminolevulinic acid dehydratase (Pseudomonas aeruginosa (strain ATCC 15692 / PAO1 / 1C / PRS 101 / LMG12228), UniProt Q59643) (Q59643 whole entry): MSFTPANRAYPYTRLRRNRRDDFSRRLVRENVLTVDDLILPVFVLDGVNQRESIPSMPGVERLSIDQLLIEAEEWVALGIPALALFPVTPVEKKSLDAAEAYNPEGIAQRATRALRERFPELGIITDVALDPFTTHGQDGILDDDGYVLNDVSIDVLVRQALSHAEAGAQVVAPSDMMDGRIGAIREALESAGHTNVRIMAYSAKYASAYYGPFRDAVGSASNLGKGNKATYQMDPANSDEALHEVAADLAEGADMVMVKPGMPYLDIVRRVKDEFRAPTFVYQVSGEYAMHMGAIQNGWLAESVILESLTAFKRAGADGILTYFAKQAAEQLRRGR
# Outline: (§1)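 His-tagged PaPBGS at 150 nM subunit in 100 mM Tris-HCl pH 8.0 with 1 mM MgCl2, 100 mM KCl and 0.2 mM 5-ALA, 10 min at 36 °C, with turnover at most 30%. Porphobilinogen read with Ehrlich's reagent. Activity normalized to 6.7% DMSO control as 100%. EC50 from variable-slope agonist fit.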
# [14] = target: Delta-aminolevulinic acid dehydratase (Pseudomonas aeruginosa (strain ATCC 15692 / PAO1 / 1C / PRS 101 / LMG12228)) (UniProt Q59643); experiment: Stimulation of Pseudomonas aeruginosa PAO1 recombinant PBGS using 5-ALA as substrate relative to control; outline: as §1
# [15] = tested on: Toxoplasma gondii; experiment: Stimulation of Toxoplasma gondii recombinant PBGS using 5-ALA as substrate relative to control
# Outline: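 Recombinant T. gondii PBGS (hemB in pET-21b, expressed in BL21 E. coli) at 250 nM subunit in 100 mM Tris-HCl pH 8.0, 1 mM MgCl2, 5 mM DTT, with 200 μM 5-ALA, 20 min at 36 °C. Porphobilinogen was read with Ehrlich's reagent, and turnover was kept at or below 30%.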
# Chain of Delta-aminolevulinic acid dehydratase (Pseudomonas aeruginosa (strain ATCC 15692 / PAO1 / 1C / PRS 101 / LMG12228)) (Q59643 whole entry): as above
compound,measurement,setting,value
O=C(O)c1ccc2c(c1)nc(CCNC(=O)c1cccs1)n2Cc1cccc(C(F)(F)F)c1,inhibition,[1],Active
same,inhibition,[2],Active
same,inhibition,[3],Active
same,Activity,[4],Active
same,inhibition,[5],Active
same,Activity,[6],inactive
same,Activity,[7],Active
same,Activity,[8],Active
same,Activity,[9],Active
same,IC50,[10],10.6 µM
same,EC50,[11],66 µM
same,Smax,[12],152%
same,EC50,[13],69 µM
same,Smax,[14],123%
same,Smax,[15],128%

# — ChEMBL document CHEMBL3286371, “wALADin benzimidazoles differentially modulate the function of porphobilinogen synthase orthologs” (J Med Chem, 2014)
